SKN-1 inh: inhibitors of C. elegans SKN-1; C. elegans VP596 Pgst-4::GFP/RFP ratio, acrylamide-induced, 24 h; inhibition, % at 21.8 µM; 360,000 tested, 0.49% active;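 active = interference check ratio from 0.5 to 1.5 plus GFP to RFP signal ratio inhibition reaching or exceeding a fixed threshold, cut at about 30% in these data, passing the limit was not always enough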
ADAM10 inh: inhibitors of human ADAM10; recombinant ADAM10, EDANS/DABCYL FRET peptide cleavage, 3 h; inhibition, % at 7 µM; AID 720582; O14672; 370,000 tested, 0.62% active;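 active = inhibition above a per-campaign cutoff equal to the mean of compounds falling between control-based bounds plus 3 SD, cut at about 20% in these data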;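 also: 0% = DMSO wells while the 100% control is not disclosed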
Target sequence (O14672 214-748 limits assumed): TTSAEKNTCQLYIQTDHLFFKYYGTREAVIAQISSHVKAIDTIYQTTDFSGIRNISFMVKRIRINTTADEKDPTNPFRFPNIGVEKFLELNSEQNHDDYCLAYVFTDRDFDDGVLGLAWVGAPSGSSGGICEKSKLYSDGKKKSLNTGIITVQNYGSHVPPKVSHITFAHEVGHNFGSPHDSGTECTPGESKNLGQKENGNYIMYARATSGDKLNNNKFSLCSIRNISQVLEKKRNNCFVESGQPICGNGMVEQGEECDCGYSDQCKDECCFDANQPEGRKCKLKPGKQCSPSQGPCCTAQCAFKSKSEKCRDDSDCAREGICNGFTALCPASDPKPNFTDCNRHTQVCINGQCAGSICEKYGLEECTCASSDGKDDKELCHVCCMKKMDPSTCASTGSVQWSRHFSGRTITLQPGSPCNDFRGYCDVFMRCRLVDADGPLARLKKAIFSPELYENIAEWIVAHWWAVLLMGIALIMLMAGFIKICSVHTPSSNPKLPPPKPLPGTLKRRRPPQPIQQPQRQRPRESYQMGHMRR
ADAM17 inh: inhibitors of human ADAM17; inhibition, % at 6.95 µM; recombinant ADAM17, EDANS/DABCYL FRET peptide cleavage; AID 720648; 370,000 tested, 0.83% active;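 active = inhibition above the mean of compounds lying between control limits plus 3 SD, set per campaign, cut at about 8.5% in these data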;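 also: 0% = DMSO-only wells as the low control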
NR3A LBD binder: NR3A (human) ligand-binding domain modulation. NR3A LBD differential scanning fluorimetry, Tm shift; 0% = protein alone, 100% = glycine-bound protein. Tm shift relative to glycine control, % at 25 µM. 340,000 tested, 2.5% active;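 active = melting temperature shift of at least 10% of the positive control shift, at one fixed dose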
MT1-MMP act inh: blocks activation of human MT1-MMP; P50281; HT1080 RFP-PRO-GFP cells, GFP/RFP ratio fluorescence, overnight; percent of plate control window, DMSO zero; GFP/RFP ratio change, % at 20 µM; 360,000 tested, 0.061% active;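 active = GFP/RFP ratio change of at least 30% with cell ATP level not reduced by more than half and red fluorescence within 50% of control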
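system = RFP-PRO-GFP reporter HT1080 cells | dosing = 20 µM single dose, 1% DMSO | timing = overnight cell settling, then overnight compound exposure, 37 °C, 5% CO2 | read-out basis = GFP/RFP fluorescence ratio | controls = DMSO and RFP-L50D-GFP cell wells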
MPTP block: permeability transition pore inhibition; inhibition, % at 10 µM; isolated mouse mitochondria, Ca2+ swelling absorbance, 30 min; 360,000 tested, 1.4% active;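 active = inhibition of 50% or more, scaled per plate between neutral and stimulator controls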;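 also: 0% = DMSO wells given calcium and 100% = 1 mM EGTA wells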
Rh123 counter: mitochondrial membrane potential, counter-screen; shares compounds with MPTP block; isolated mitochondria, Rhodamine 123 fluorescence; inhibition, % at 10 µM; 5,000 tested, 78% active; in the data active = inhibition above about 22%;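 also: 0% = DMSO vehicle and 100% = positive control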
MPTP abs DR: dose response confirmation of mitochondrial permeability transition pore inhibitors; shares compounds with MPTP block; isolated mitochondria swelling, absorbance; IC50, µM; 780 tested, 58% active; AID 651561; in the data active = IC50 below about 20 µM
MPTP counter DR: active in counter-screen for permeability transition pore inhibitors. shares compounds with MPTP block. isolated mitochondria counterscreen, fluorescence read-out. IC50, µM. 780 tested, 49% active. AID 651564; in the data active = IC50 below about 80 µM
Numbers without * were called inactive. Only some compounds are listed: those with a hit (about 4.7% of all), similar ones and a draw of the others.

What do the screens show for `Cc1ccc(NC(=O)CC(=O)c2ccc([N+](=O)[O-])cc2)cc1S(=O)(=O)Nc1cccc(Cl)c1`?
SKN-1 inh: 0; ADAM10 inh: 13; ADAM17 inh: 4; NR3A LBD binder: 25*; MT1-MMP act inh: 0; MPTP block: 80*; Rh123 counter: 55*

What do the screens show for `CC1=NC(Nc2nc(C)c3ccccc3n2)=NC(C)(C)C1`?
SKN-1 inh: 7; ADAM10 inh: -19; ADAM17 inh: -3; NR3A LBD binder: 0; MT1-MMP act inh: -11; MPTP block: 50*; Rh123 counter: 45*

How did COc1ccccc1NC(=O)COc1ccc(/C=N/NC(=O)CSCc2ccc(Cl)cc2)cc1 do in these assays?
SKN-1 inh: 20; ADAM10 inh: -2; ADAM17 inh: 5; NR3A LBD binder: 5; MT1-MMP act inh: -1; MPTP block: -3

Results for CN(C)CCN(C(=O)/C=C/c1cccs1)c1nc2c(F)cc(F)cc2s1 ?
SKN-1 inh: -1; ADAM10 inh: -11; ADAM17 inh: -2; NR3A LBD binder: 2; MT1-MMP act inh: 1; MPTP block: 102*; Rh123 counter: -10

Results for CCCOc1cccc(C(=O)NC(=S)Nc2ccc(N3CCN(C)CC3)cc2)c1 ?
SKN-1 inh: 8; ADAM10 inh: -4; ADAM17 inh: -3; NR3A LBD binder: -1; MT1-MMP act inh: 1; MPTP block: 76*; Rh123 counter: -8; MPTP abs DR: 7.1*; MPTP counter DR: 39*

How did Cc1cccc(C)c1NC(=O)CNCC(=O)Nc1c(C)cccc1C do in these assays?
SKN-1 inh: 1; ADAM10 inh: -6; ADAM17 inh: -3; NR3A LBD binder: 1; MT1-MMP act inh: -1; MPTP block: -2

What do the screens show for `O=C(NCc1cccnc1)c1ccc(COc2ccc(Cl)cc2)cc1`?
SKN-1 inh: -4; ADAM10 inh: 4; ADAM17 inh: 0; NR3A LBD binder: -1; MT1-MMP act inh: -1; MPTP block: 66*; Rh123 counter: 63*

How did Nc1c(C(=O)c2ccc(Br)s2)oc2ccccc12 do in these assays?
SKN-1 inh: 11; ADAM10 inh: -1; ADAM17 inh: 0; NR3A LBD binder: 4; MT1-MMP act inh: 1; MPTP block: 3

What do the screens show for `Cc1ccc(-c2noc(C3CCN(S(=O)(=O)c4ccc5c(c4)OCCO5)CC3)n2)o1`?
SKN-1 inh: -29; ADAM10 inh: -3; ADAM17 inh: -2; NR3A LBD binder: 1; MT1-MMP act inh: 2; MPTP block: 52*; Rh123 counter: 64*

How did O=[N+]([O-])c1cc(C(F)(F)F)ccc1NCCNC(=S)Nc1ccc(Cl)cc1 do in these assays?
SKN-1 inh: 1; ADAM10 inh: 18; ADAM17 inh: 4; NR3A LBD binder: 15*; MT1-MMP act inh: 7; MPTP block: 94*; Rh123 counter: 70*

What do the screens show for `O=C(CSc1nn(-c2ccccc2)c(=S)s1)Nn1cnnc1`?
SKN-1 inh: -13; ADAM10 inh: 6; ADAM17 inh: -2; NR3A LBD binder: 2; MT1-MMP act inh: 3; MPTP block: 1

Results for COc1cc(CN2CC(=O)N(c3ccc(C)cc3)C2=S)cc(OC)c1OC ?
SKN-1 inh: 5; ADAM10 inh: 4; ADAM17 inh: 3; NR3A LBD binder: -8; MT1-MMP act inh: 0; MPTP block: 16

What do the screens show for `Cn1nc(C(=O)NCc2cccc(F)c2)cc1C(=O)NCc1cccc(F)c1`?
SKN-1 inh: -4; ADAM10 inh: 5; ADAM17 inh: 0; NR3A LBD binder: -4; MT1-MMP act inh: 8; MPTP block: 0

What do the screens show for `COc1ccc2c(C#N)c3ccccn3c2c1`?
SKN-1 inh: 0; ADAM10 inh: -316; ADAM17 inh: -104; NR3A LBD binder: 9; MT1-MMP act inh: -19; MPTP block: 1

What do the screens show for `Cc1nnc(SC(C(=O)Nc2ccc(Cl)c([N+](=O)[O-])c2)c2ccccc2)[nH]c1=O` (configuration not stated)?
SKN-1 inh: 17; ADAM10 inh: -2; ADAM17 inh: -3; NR3A LBD binder: 5; MT1-MMP act inh: -3; MPTP block: 74*; Rh123 counter: 51*

How did Cc1ccc2nc(N(CCN(C)C)C(=O)/C=C/c3cccs3)sc2c1 do in these assays?
SKN-1 inh: -6; ADAM10 inh: -56; ADAM17 inh: -9; NR3A LBD binder: -11; MT1-MMP act inh: -3; MPTP block: 99*; Rh123 counter: -17; MPTP abs DR: 7.5*; MPTP counter DR: >80

How did CCOC(=O)c1ccc(NC(=S)Nc2ccc3[nH]c(=O)[nH]c3c2)cc1 do in these assays?
SKN-1 inh: 0; ADAM10 inh: -8; ADAM17 inh: -2; NR3A LBD binder: 1; MT1-MMP act inh: 4; MPTP block: 74*; Rh123 counter: 59*

How did C=CCc1ccccc1OCC(O)CN1CCN(c2ccc(OC)cc2)CC1 (configuration not stated) do in these assays?
SKN-1 inh: -1; ADAM10 inh: 12; ADAM17 inh: 2; NR3A LBD binder: 2; MT1-MMP act inh: 6; MPTP block: 0

What do the screens show for `CC(C)c1ccc(/C=C/C(=O)Nc2ccc(CN3CCOCC3)cc2)cc1`?
SKN-1 inh: 7; ADAM10 inh: 9; ADAM17 inh: -1; NR3A LBD binder: -3; MT1-MMP act inh: 8; MPTP block: 2

Results for COc1ccc(-c2noc(CCC(=O)NCCCN3CCC(Cc4ccccc4)CC3)n2)cc1 ?
SKN-1 inh: -4; ADAM10 inh: -7; ADAM17 inh: -2; NR3A LBD binder: 0; MT1-MMP act inh: -4; MPTP block: 63*; Rh123 counter: 42*

What do the screens show for `CCCOc1cc(N(CC)CC)ccc1/C=C(/C#N)c1nc2ccc(C)cc2[nH]1`?
SKN-1 inh: 29; ADAM10 inh: -5; ADAM17 inh: 4; NR3A LBD binder: 1; MT1-MMP act inh: -339; MPTP block: 78*; Rh123 counter: 57*

What do the screens show for `CCN1/C(=C/c2ccc3ccccc3[n+]2CC)C=Cc2ccccc21`?
SKN-1 inh: 78; ADAM10 inh: -11; ADAM17 inh: 0; NR3A LBD binder: -1; MT1-MMP act inh: 66; MPTP block: 160*; Rh123 counter: 68*

Results for CCCCOc1ccc(CSc2nc(C)[nH]c2[N+](=O)[O-])cc1[N+](=O)[O-] ?
SKN-1 inh: 7; ADAM10 inh: 16; ADAM17 inh: 3; NR3A LBD binder: 3; MT1-MMP act inh: -1; MPTP block: 56*; Rh123 counter: 75*

How did CC1(C)CC(N=Cc2c(O)n(Cc3ccc4c(c3)OCO4)c(=O)c3ccccc23)CC(C)(C)N1 do in these assays?
SKN-1 inh: -16; ADAM10 inh: -6; ADAM17 inh: -5; NR3A LBD binder: 0; MT1-MMP act inh: -2; MPTP block: 53*; Rh123 counter: -22; MPTP abs DR: 4.9*; MPTP counter DR: >80

High-throughput results: PubChem BioAssay, several laboratories
